Sampled rows, rich in hits. Any-hit rate of the full collection: about 2%.
CDK5 inh: inhibitors of human CDK5/p35 kinase. hit rate 0.01% among 330,000. Recombinant CDK5/p35, ADP-Glo luminescence, 60 min. inhibition, % at 10 µM. AID 488839. Q00535+Q15078;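 active means highest replicate inhibition of at least 50% and at least 75% of replicates reaching 50%; inconclusive means only one of the two criteria met; inactive means both criteria failed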
SR-BI uptake up: enhances SR-BI lipid uptake from DiI-HDL | hit rate 0.096% among 320,000 | activation, % at 12.5 µM | CHO ldlA[mSR-BI] cells, DiI-HDL uptake fluorescence, 3 h; 100 = double the neutral-control signal;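 active means mean replicate activation of at least 60% and every replicate at or above 60%; inconclusive means mean or all-replicate condition met, but not both; inactive means mean below 60% and not all replicates reaching 60%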
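Material – SR-BI-overexpressing, LDLR-lacking CHO cells · Medium – BSA-supplemented, HEPES-buffered Ham's F12, pH 7.4 · Doses – single concentration · Times – compound with DiI-HDL co-incubation, 3 h at 37 °C · Measured by – bottom-read fluorescence, 550/595 nm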
dFosB act-1: enhances mouse delta FosB homodimer DNA binding; purified delta FosB, TAMRA-CDK5 oligo fluorescence polarization; percent of positive-control signal above neutral wells; activation, % at 25 µM; hit rate 0.99% among 340,000; AID 493131;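 active means mean activation above about 17%, with every replicate also reaching it, limit read from the data, passing the limit was not always enough; inconclusive means only one of the two conditions met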
SR-BI DiI inh: inhibitors of mouse SR-BI mediated HDL lipid uptake | Q61009 | ldlA[mSR-BI] CHO cells, DiI-HDL uptake fluorescence, 3 h | inhibition, % at 12.5 µM | hit rate 0.96% among 320,000 | AID 488896;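 active means mean replicate inhibition of at least 70% and a set share of replicates each scoring 70 or more; inconclusive means meets just one of the two criteria; inactive means fails both criteria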
Target sequence (Q61009 whole entry, looked up): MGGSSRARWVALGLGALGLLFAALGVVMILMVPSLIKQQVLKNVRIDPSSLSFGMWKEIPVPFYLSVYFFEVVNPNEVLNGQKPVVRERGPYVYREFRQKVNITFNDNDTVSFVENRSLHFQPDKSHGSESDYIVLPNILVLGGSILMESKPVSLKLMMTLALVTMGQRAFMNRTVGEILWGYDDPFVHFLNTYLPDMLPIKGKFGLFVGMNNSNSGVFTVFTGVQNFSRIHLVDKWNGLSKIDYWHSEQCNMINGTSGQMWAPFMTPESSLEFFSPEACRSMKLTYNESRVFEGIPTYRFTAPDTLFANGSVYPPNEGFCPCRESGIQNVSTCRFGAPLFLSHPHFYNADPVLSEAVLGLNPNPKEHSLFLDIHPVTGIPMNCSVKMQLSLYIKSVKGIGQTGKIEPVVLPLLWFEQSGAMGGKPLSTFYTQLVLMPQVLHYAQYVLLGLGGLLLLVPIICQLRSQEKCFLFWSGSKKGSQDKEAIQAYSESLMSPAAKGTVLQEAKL
dFosB act-2: activators of mouse delta FosB homodimer DNA binding; 2,400 tested, under 10 active; AID 588690; activation, % at 24.9 µM; shares compounds with dFosB act-1; purified delta FosB, TAMRA-CDK5 oligo fluorescence polarization; normalised: neutral wells 0, positive control 100;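 active means highest replicate activation at or above 34% and every replicate reaching that threshold; inconclusive means meets only one of the two criteria; inactive means meets neither criterion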;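 further: higher polarization means more probe DNA bound by delta FosB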
Numbers stand for hits.

For CCOc1ccc(CCNC(=O)c2nnn(CC(=O)Nc3c(C)cc(C)cc3C)c2N)cc1OCC the results were CDK5 inh inactive, SR-BI uptake up inactive, dFosB act-1 29, SR-BI DiI inh inactive and dFosB act-2 inactive.
`O=C(N/N=C/c1ccco1)c1cc(-c2ccccc2)nc2ccccc12` gave CDK5 inh inactive, SR-BI uptake up inactive, dFosB act-1 inactive and SR-BI DiI inh inactive.
COc1ccc(NC(=O)c2cc(CN3C(=O)c4ccccc4C3=O)ccc2OC)cn1 was read as CDK5 inh inactive, SR-BI uptake up inactive, dFosB act-1 18, SR-BI DiI inh inactive and dFosB act-2 inactive.
Screening Cc1cccnc1NC(=O)CCNC(=O)c1ccccc1Cl returned CDK5 inh inactive, SR-BI uptake up inactive, dFosB act-1 inactive and SR-BI DiI inh inactive.
For O=[N+]([O-])c1ccc(Sc2ccccn2)nc1 the results were CDK5 inh inactive, SR-BI uptake up inactive, dFosB act-1 inactive and SR-BI DiI inh inactive.
Cc1ccc(C(=O)N/C(=C/c2ccc(-c3cccc([N+](=O)[O-])c3)o2)C(=O)NC(C)(C)C)cc1 was read as CDK5 inh inactive, SR-BI uptake up inactive, dFosB act-1 inactive and SR-BI DiI inh inactive.
Cc1cc(Nc2ncc(Cl)cc2Cl)n(-c2ccccc2C)n1 was read as CDK5 inh inactive, SR-BI uptake up inactive, dFosB act-1 inactive and SR-BI DiI inh inactive.
`CCc1ccc(NC(=O)CSC2=C(C#N)C(c3ccc4c(c3)OCO4)CC(=O)N2)cc1` (stereo not drawn) gave CDK5 inh inactive, SR-BI uptake up inactive, dFosB act-1 inactive and SR-BI DiI inh inactive.
For COC(=O)C1=C(C(=O)OC)SC(=C2C(=S)C(C)(C)N(C(=O)C(C)C)c3ccccc32)S1 the results were CDK5 inh inactive, SR-BI uptake up inactive, dFosB act-1 inactive and SR-BI DiI inh inactive.
COCCN1C(=O)N(c2cccc(OC)c2)C(=O)C1CC(=O)Nc1ccc(Cl)cc1 (stereo not drawn) was read as CDK5 inh inactive, SR-BI uptake up inactive, dFosB act-1 inactive and SR-BI DiI inh inactive.
`COc1ccc2nc(N(CCN(C)C)C(=O)/C=C/c3cccs3)sc2c1` gave CDK5 inh inactive, SR-BI uptake up inactive, dFosB act-1 42, SR-BI DiI inh inactive and dFosB act-2 inactive.
O=C(COc1ccc(Cl)cc1)Nc1ccc(C(=O)O)cc1NC(=O)COc1ccc(Cl)cc1 was read as CDK5 inh inactive, SR-BI uptake up inactive, dFosB act-1 inactive and SR-BI DiI inh inactive.
COc1ccc(/C=N/NC(=O)c2cc(-c3ccc4c(c3)OCO4)n[nH]2)cc1OC was read as CDK5 inh inactive, SR-BI uptake up inactive, dFosB act-1 73, SR-BI DiI inh inactive and dFosB act-2 inactive.
Screening O=C(NC1CCCCC1)c1ccc(CNc2nc(=S)[nH]c3ccccc23)cc1 returned CDK5 inh inactive, SR-BI uptake up inactive, dFosB act-1 19, SR-BI DiI inh inactive and dFosB act-2 inactive.
Screening O=C(Nc1nc(-c2nc3ccccc3s2)cs1)c1ccc(S(=O)(=O)N2CCOCC2)cc1 returned CDK5 inh inactive, SR-BI uptake up inactive, dFosB act-1 33, SR-BI DiI inh inactive and dFosB act-2 inactive.
COc1ccccc1/C=C(\NC(=O)c1ccc(OC)c(OC)c1)C(=O)Nc1cc([N+](=O)[O-])ccc1C was read as CDK5 inh inactive, SR-BI uptake up inactive, dFosB act-1 28, SR-BI DiI inh inactive and dFosB act-2 inactive.
Cc1csc(=O)n1CCC(=O)OCC(=O)Nc1ccc(F)c(F)c1F was read as CDK5 inh inactive, SR-BI uptake up inactive, dFosB act-1 inactive and SR-BI DiI inh inactive.
For CCOC(=O)NC(=O)CSc1ccc(S(=O)(=O)N(C)C2CCCCC2)cn1 the results were CDK5 inh inactive, SR-BI uptake up inactive, dFosB act-1 inactive and SR-BI DiI inh inactive.
Screening COc1ccc(Cc2nc3c4c(ncn3n2)Oc2c(ccc3ccccc23)C4c2ccc(OC)c(OC)c2)cc1 (stereo not drawn) returned CDK5 inh inactive, SR-BI uptake up inactive, dFosB act-1 32, SR-BI DiI inh inactive and dFosB act-2 inactive.
Screening COc1ccc(CNC(=O)CCCCCNc2nc(=S)[nH]c3ccccc23)cc1 returned CDK5 inh inactive, SR-BI uptake up inactive, dFosB act-1 39, SR-BI DiI inh inactive and dFosB act-2 inactive.
Screening CCCCn1c(N)c(N(CCC(C)C)C(=O)c2cccc(N3C(=O)c4ccccc4C3=O)c2)c(=O)[nH]c1=O returned CDK5 inh inactive, SR-BI uptake up inactive, dFosB act-1 22, SR-BI DiI inh inactive and dFosB act-2 inactive.
CC(C)CN(C(=O)COC(=O)C(C)N1C(=O)c2ccccc2C1=O)c1c(N)n(Cc2ccccc2)c(=O)[nH]c1=O (stereo not drawn) was read as CDK5 inh inactive, SR-BI uptake up inactive, dFosB act-1 37, SR-BI DiI inh inactive and dFosB act-2 inactive.
